Assay results from ChEMBL document CHEMBL1123181 (J Med Chem, 1986).

Columns and labels:
[1] = molecular target: T1, Angiotensin-converting enzyme (Oryctolagus cuniculus, UniProt P12822); assay: In vitro inhibition of Angiotensin I converting enzyme activity at pH 8.5 in rabbit lung; format: tissue-based; conditions: read-out: I50
T1 sequence (P12822 whole entry): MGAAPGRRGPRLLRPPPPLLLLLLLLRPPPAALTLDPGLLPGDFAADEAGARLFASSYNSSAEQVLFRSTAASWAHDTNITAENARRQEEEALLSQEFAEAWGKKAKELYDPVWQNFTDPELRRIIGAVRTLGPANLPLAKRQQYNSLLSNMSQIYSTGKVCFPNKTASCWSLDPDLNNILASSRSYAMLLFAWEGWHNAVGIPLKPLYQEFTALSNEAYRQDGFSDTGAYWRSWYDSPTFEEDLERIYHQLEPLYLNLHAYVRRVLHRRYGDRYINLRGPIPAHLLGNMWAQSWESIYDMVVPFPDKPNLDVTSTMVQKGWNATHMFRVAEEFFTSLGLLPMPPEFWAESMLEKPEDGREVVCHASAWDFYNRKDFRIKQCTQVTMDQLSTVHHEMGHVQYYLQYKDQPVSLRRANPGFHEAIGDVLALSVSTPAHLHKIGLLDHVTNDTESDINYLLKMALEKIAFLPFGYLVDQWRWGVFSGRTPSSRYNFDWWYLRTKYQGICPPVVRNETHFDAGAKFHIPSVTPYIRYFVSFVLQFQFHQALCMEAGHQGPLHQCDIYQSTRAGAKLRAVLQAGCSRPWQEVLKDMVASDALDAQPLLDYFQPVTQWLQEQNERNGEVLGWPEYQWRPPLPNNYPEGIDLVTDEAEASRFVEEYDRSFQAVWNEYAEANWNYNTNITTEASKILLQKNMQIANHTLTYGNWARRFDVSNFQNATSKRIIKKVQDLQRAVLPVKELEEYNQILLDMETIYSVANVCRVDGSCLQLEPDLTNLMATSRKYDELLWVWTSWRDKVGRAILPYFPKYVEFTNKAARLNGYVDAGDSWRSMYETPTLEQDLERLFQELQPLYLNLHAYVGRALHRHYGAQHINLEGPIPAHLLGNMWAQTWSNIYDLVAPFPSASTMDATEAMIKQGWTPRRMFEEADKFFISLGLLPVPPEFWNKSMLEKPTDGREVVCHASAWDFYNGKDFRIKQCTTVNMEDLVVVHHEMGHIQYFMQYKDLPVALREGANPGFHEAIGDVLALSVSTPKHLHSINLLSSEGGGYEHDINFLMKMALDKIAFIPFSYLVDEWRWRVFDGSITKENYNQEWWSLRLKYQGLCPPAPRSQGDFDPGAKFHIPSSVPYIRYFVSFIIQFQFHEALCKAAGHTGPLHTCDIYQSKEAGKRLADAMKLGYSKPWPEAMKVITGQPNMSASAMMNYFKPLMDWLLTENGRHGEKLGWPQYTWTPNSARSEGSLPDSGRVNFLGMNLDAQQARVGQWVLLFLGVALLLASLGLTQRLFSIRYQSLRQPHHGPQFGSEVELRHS

[2] = molecular target: Angiotensin-converting enzyme (Rattus norvegicus) (UniProt P47820); assay: Percentage inactivation of the angiotensin I induced vasopressor response in normotensive conscious rats after po administration at dose 0.15 mg/kg
Chain of Angiotensin-converting enzyme (Rattus norvegicus) (P47820 whole entry, looked up): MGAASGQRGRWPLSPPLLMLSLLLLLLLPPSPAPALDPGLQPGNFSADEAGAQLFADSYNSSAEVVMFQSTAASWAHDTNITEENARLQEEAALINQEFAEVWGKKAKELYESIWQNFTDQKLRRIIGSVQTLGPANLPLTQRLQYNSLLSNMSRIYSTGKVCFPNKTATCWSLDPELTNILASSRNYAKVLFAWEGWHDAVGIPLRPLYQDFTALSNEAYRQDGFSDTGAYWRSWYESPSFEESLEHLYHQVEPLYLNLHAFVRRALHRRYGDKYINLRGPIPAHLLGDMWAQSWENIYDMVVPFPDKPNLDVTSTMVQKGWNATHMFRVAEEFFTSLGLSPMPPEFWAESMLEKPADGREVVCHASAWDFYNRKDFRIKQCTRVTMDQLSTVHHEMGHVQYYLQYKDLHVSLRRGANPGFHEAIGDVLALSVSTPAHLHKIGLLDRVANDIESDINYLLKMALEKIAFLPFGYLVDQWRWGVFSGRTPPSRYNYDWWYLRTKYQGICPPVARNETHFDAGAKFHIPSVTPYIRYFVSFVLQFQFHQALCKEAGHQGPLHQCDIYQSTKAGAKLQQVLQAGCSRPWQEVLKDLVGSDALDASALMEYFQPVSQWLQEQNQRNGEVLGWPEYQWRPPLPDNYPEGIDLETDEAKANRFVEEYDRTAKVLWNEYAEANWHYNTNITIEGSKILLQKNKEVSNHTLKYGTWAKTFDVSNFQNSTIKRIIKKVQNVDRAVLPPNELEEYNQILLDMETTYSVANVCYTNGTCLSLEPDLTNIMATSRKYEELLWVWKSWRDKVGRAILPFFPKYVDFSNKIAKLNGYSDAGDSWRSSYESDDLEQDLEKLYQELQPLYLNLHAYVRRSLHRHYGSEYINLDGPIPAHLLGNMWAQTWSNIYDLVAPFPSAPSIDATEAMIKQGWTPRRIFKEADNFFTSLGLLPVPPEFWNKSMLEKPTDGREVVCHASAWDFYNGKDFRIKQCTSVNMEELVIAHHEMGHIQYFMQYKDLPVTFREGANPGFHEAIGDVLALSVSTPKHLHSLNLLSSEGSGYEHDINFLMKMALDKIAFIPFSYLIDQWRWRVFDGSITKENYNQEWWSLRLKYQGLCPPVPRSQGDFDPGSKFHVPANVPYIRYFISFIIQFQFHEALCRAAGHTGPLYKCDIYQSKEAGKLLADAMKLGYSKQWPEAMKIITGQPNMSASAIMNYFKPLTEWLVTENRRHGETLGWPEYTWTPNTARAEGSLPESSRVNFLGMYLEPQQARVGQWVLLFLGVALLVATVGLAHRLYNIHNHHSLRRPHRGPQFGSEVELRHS

[3] = molecular target: Angiotensin-converting enzyme (Rattus norvegicus) (UniProt P47820); assay: The time to 50% recovery of the angiotensin I response was measured after po administration at 0.15 mg/kg; 10-20
[4] = molecular target: T1, Angiotensin-converting enzyme; assay: In vitro inhibition of Angiotensin I converting enzyme activity in rabbit lung; format: tissue-based; conditions: read-out: I50
Rattus norvegicus [5] = assay: Maximum percent change in mean arterial pressure by the compound over control after ip administration at 100 mg/kg dosage; 9-14; conditions: route intraperitoneal
Rattus norvegicus [6] = assay: Maximum percent change in mean arterial pressure by the compound over control after po administration at 100 mg/kg dosage; -(-32-40); format: functional, Artery
Procedure, shortened: (§1)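 Spontaneously hypertensive rats kept on a sodium-deficient diet received the agent orally. Value = maximum % change in mean arterial pressure over control. Duration = time outside a control area, defined as the means ±2 SD of arterial pressure and heart rate readings from 45 control rats.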

Rattus norvegicus [7] = assay: Time taken by the compound to change arterial pressure outside the control area at a dose of 100 mg/kg, po; format: functional, Artery
Procedure, shortened: (§2)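 Spontaneously hypertensive rats kept on a sodium-deficient diet, single oral dose, arterial pressure and heart rate monitored. Duration is the time pressure lies outside a control area, defined as the means (±2 standard deviations) of arterial pressure and heart rate readings from 45 control rats. Range given across animals.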

[8] = molecular target: Angiotensin-converting enzyme (Rattus norvegicus) (UniProt P47820); assay: The time to 50% recovery of the angiotensin I response was measured after po administration at 0.8 mg/kg; 35-50
[9] = molecular target: Angiotensin-converting enzyme (Rattus norvegicus) (UniProt P47820); assay: Percentage inactivation of the angiotensin I induced vasopressor response in normotensive conscious rats after po administration at dose 0.80 mg/kg; 50-55
[10] = molecular target: T1, Angiotensin-converting enzyme; assay: Compound was tested in vitro for inhibition of activity of rabbit lung Angiotensin I converting enzyme at pH 8.5; 0.14-10; conditions: read-out: I50
Rattus norvegicus [11] = assay: Time taken by the compound to change arterial pressure outside the control area at a dose of 100 mg/kg, po; 15->24; format: functional, Artery; procedure, shortened: as §2
[12] = molecular target: Angiotensin-converting enzyme (Rattus norvegicus) (UniProt P47820); assay: The time to 50% recovery of the angiotensin I response was measured after po administration at 0.3 mg/kg; 10-30
Rattus norvegicus [13] = assay: Maximum percent change in mean arterial pressure by the compound over control after po administration at 100 mg/kg dosage; -(-27-45); format: functional, Artery; procedure, shortened: as §1
[14] = molecular target: Angiotensin-converting enzyme (Rattus norvegicus) (UniProt P47820); assay: Percentage inactivation of the angiotensin I induced vasopressor response in normotensive conscious rats after po administration at dose 0.3 mg/kg; 45-50
Rattus norvegicus [15] = assay: Time taken by the compound to change arterial pressure outside the control area at a dose of 100 mg/kg, po; 2-12.5; format: functional, Artery; procedure, shortened: as §2
[16] = molecular target: Angiotensin-converting enzyme (Rattus norvegicus) (UniProt P47820); assay: Percentage inactivation of the angiotensin I induced vasopressor response in normotensive conscious rats after po administration at dose 0.15 mg/kg; 65-69
Rattus norvegicus [17] = assay: The time to 50% recovery of the angiotensin I response was measured after po administration at 0.15 mg/kg; 10-50
Rattus norvegicus [18] = assay: Maximum percent change in mean arterial pressure by the compound over control after po administration at 100 mg/kg dosage; -(15-27); format: functional, Artery; procedure, shortened: as §1
[19] = molecular target: Angiotensin-converting enzyme (Rattus norvegicus) (UniProt P47820); assay: The time to 50% recovery of the angiotensin I response was measured after po administration at 1.5 mg/kg; 70-90
[20] = molecular target: Angiotensin-converting enzyme (Rattus norvegicus) (UniProt P47820); assay: Percentage inactivation of the angiotensin I induced vasopressor response in normotensive conscious rats after po administration at dose 1.5 mg/kg; 71-81
Rattus norvegicus [21] = assay: Maximum percent change in mean arterial pressure by the compound over control after po administration at 50 mg/kg dosage; -(31-34); format: functional, Artery; procedure, shortened: as §1
Rattus norvegicus [22] = assay: Time taken by the compound to change arterial pressure outside the control area at a dose of 50 mg/kg, po; 3-19.5; format: functional, Artery; procedure, shortened: as §2
[23] = molecular target: Angiotensin-converting enzyme (Rattus norvegicus) (UniProt P47820); assay: Percentage inactivation of the angiotensin I induced vasopressor response in normotensive conscious rats after po administration at dose 0.15 mg/kg; 55-76
[24] = molecular target: Angiotensin-converting enzyme (Rattus norvegicus) (UniProt P47820); assay: The time to 50% recovery of the angiotensin I response was measured after po administration at 0.15 mg/kg; 10-40
Rattus norvegicus [25] = assay: Maximum percent change in mean arterial pressure by the compound over control after po administration at 100 mg/kg dosage; format: functional, Artery; procedure, shortened: as §1
Rattus norvegicus [26] = assay: Time taken by the compound to change arterial pressure outside the control area at a dose of 100 mg/kg, po; 5.5-15; format: functional, Artery; procedure, shortened: as §2
[27] = molecular target: Angiotensin-converting enzyme (Rattus norvegicus) (UniProt P47820); assay: Percentage inactivation of the angiotensin I induced vasopressor response in normotensive conscious rats after po administration at dose 0.60 mg/kg; 50-55
[28] = molecular target: Angiotensin-converting enzyme (Rattus norvegicus) (UniProt P47820); assay: The time to 50% recovery of the angiotensin I response was measured after po administration at 0.6 mg/kg; 40-50
Rattus norvegicus [29] = assay: Maximum percent change in mean arterial pressure by the compound over control after po administration at 100 mg/kg dosage; -(17-29); format: functional, Artery; procedure, shortened: as §1

## O=C1CN(C2CCCC2)C(=O)c2ccccc2S1
[1]
  IC50: 4800 nM
[2]
  inhibition: 5%
[3]
  Duration: 10 min
[4]
  IC50: 4500 nM
Rattus norvegicus [5]
  MAP: 9%

## COc1cccc2c1SC(=O)CN(C1CCCC1)C2=O
[1]
  IC50: 380 nM
Rattus norvegicus [6]
  MAP: -32%
[4]
  IC50: 400 nM
Rattus norvegicus [7]
  Duration: >24 h
[8]
  Duration: 35 min
[9]
  inhibition: 50%

## CC1SC(=O)C2CSCN2C1=O (configuration not stated)
[10]
  IC50: 140 nM
[4]
  IC50: 380 nM

## C[C@@H]1CSC(=O)[C@@H]2Cc3ccccc3CN2C1=O
Rattus norvegicus [11]
  Duration: 900 min
[4]
  IC50: 12 nM
[12]
  Duration: 10 min
Rattus norvegicus [13]
  MAP: -27%
[14]
  inhibition: 45%

## CC1CSC(=O)CN(C2CCCC2)C1=O (configuration not stated)
[1]
  IC50: 18 nM
Rattus norvegicus [15]
  Duration: 2 h
[4]
  IC50: 13 nM
[16]
  inhibition: 65%
Rattus norvegicus [17]
  Duration: 10 min
Rattus norvegicus [18]
  MAP: -15%

## Cc1ccc(N2CC(=O)SC(C)C2=O)cc1 (configuration not stated)
[1]
  IC50: 26 nM
[19]
  Duration: 70 min
[20]
  inhibition: 71%
Rattus norvegicus [21]
  MAP: -31%
[4]
  IC50: 85 nM
Rattus norvegicus [22]
  Duration: 3 h

## Cc1ccc(N2CC(=O)SCC(C)C2=O)cc1 (configuration not stated)
[23]
  inhibition: 55%
[1]
  IC50: 5 nM
[24]
  Duration: 10 min
[4]
  IC50: 21 nM
Rattus norvegicus [25]
  MAP: -37%
Rattus norvegicus [7]
  Duration: > 24 h

## O=C1CN(C2CCCC2)C(=O)c2cccc(Cl)c2S1
[1]
  IC50: 280 nM
Rattus norvegicus [26]
  Duration: 5.5 h
[27]
  inhibition: 50%
[28]
  Duration: 40 min
[4]
  IC50: 210 nM
Rattus norvegicus [29]
  MAP: -17%
